Measured values taken from ChEMBL document CHEMBL3045677, “Sulfonamide-1,2,4-thiadiazole derivatives as antifungal and antibacterial agents: synthesis, biological evaluation, lipophilicity, and conformational studies” (2010).
In brackets after ≈: the same amount, converted by molar mass.

Columns and labels:
Bacillus cereus [1] = assay: Antibacterial activity against clinical isolate Bacillus cereus at […] degC measured after 72 hr by microdilution method; type: functional
Outline: (§1)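 Bactericidal endpoint: after the 24 h broth microdilution (1.0×10⁴ CFU per well, LB broth, […] °C), wells were serially subcultured into plates of fresh broth and incubated a further 72 h. MBC was the lowest concentration with no visible growth, taken as 99.5% killing of the original inoculum.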

Escherichia coli [2] = assay: Antibacterial activity against Escherichia coli ATCC 35210 at […] degC measured after 72 hr by microdilution method; type: functional; settings: ATCC 35210, 72 h; outline: as §1
Salmonella typhimurium [3] = assay: Antibacterial activity against Salmonella enterica subsp. enterica serovar TyphimuriumATCC 13311 at […] degC measured after 72 hr by microdilution method; type: functional, Salmonella enterica subsp. enterica serovar Typhimurium; settings: ATCC 13311, 72 h; outline: as §1
Aspergillus fumigatus = assay: Antifungal activity against plant isolate Aspergillus fumigatus at 28 degC measured after 72 hr by microdilution method; type: functional
Outline: (§2)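 Fungi were kept on malt agar at 4 °C. Spores were washed off with sterile 0.85% saline containing 0.1% Tween 80 and adjusted to about 1.0×10⁵ per well. Compounds were dissolved in DMSO (1 mg/ml stock) and serially diluted in malt broth with inoculum in 96-well plates, 72 h at 28 °C, for MIC. MFC came from subculture into fresh broth for a further 72 h at 28 °C.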

Listeria monocytogenes [4] = assay: Antibacterial activity against Listeria monocytogenes NCTC 7973 at […] degC measured after 24 hr by microdilution method; type: functional; settings: NCTC 7973, 24 h
Outline: (§3)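 Bacteria suspended in sterile saline at 1.0×10⁵ CFU/ml and added at 1.0×10⁴ CFU per well to LB broth with compound (1 mg/ml) in 96-well plates. Incubated 24 h at […] °C. MIC was the lowest concentration without visible growth under a binocular microscope. OD 655 nm was read against a blank and a positive control.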

Micrococcus flavus [5] = assay: Antibacterial activity against Micrococcus flavus ATCC 10240 at […] degC measured after 24 hr by microdilution method; type: functional; settings: ATCC 10240, 24 h; outline: as §3
Staphylococcus aureus [6] = assay: Antibacterial activity against Staphylococcus aureus ATCC 6538 at […] degC measured after 24 hr by microdilution method; type: functional; settings: ATCC 6538, 24 h; outline: as §3
Pseudomonas aeruginosa [7] = assay: Antibacterial activity against Pseudomonas aeruginosa ATCC 27853 at […] degC measured after 72 hr by microdilution method; type: functional; settings: ATCC 27853, 72 h; outline: as §1
Fulvia fulva = assay: Antifungal activity against Passalora fulva TK5318 at 28 degC measured after 72 hr by microdilution method; type: functional; settings: TK5318, 72 h; outline: as §2
Escherichia coli [8] = assay: Antibacterial activity against Escherichia coli ATCC 35210 at […] degC measured after 24 hr by microdilution method; type: functional; settings: ATCC 35210, 24 h; outline: as §3
Trichoderma viride = assay: Antifungal activity against Hypocrea rufa IAM 5061 at 28 degC measured after 72 hr by microdilution method; type: functional; settings: IAM 5061, 72 h; outline: as §2
Aspergillus flavus = assay: Antifungal activity against Aspergillus flavus ATCC 9643 at 28 degC measured after 72 hr by microdilution method; type: functional; settings: ATCC 9643, 72 h; outline: as §2
Penicillium ochrochloron = assay: Antifungal activity against Penicillium ochrochloron ATCC 9112 at 28 degC measured after 72 hr by microdilution method; type: functional; settings: ATCC 9112, 72 h; outline: as §2
Pseudomonas aeruginosa [9] = assay: Antibacterial activity against Pseudomonas aeruginosa ATCC 27853 at […] degC measured after 24 hr by microdilution method; type: functional; settings: ATCC 27853, 24 h; outline: as §3
Salmonella typhimurium [10] = assay: Antibacterial activity against Salmonella enterica subsp. enterica serovar Typhimurium ATCC 13311 at […] degC measured after 24 hr by microdilution method; type: functional; settings: ATCC 13311, 24 h; outline: as §3
Bacillus cereus [11] = assay: Antibacterial activity against clinical isolate Bacillus cereus at […] degC measured after 24 hr by microdilution method; type: functional; outline: as §3
Proteus mirabilis [12] = assay: Antibacterial activity against Proteus mirabilis at […] degC measured after 72 hr by microdilution method; type: functional; outline: as §1
Aspergillus niger = assay: Antifungal activity against Aspergillus niger ATCC 6275 at 28 degC measured after 72 hr by microdilution method; type: functional; settings: ATCC 6275, 72 h; outline: as §2
Talaromyces funiculosus = assay: Antifungal activity against Talaromyces funiculosus ATCC 36839 at 28 degC measured after 72 hr by microdilution method; type: functional; settings: ATCC 36839, 72 h; outline: as §2
Micrococcus flavus [13] = assay: Antibacterial activity against Micrococcus flavus ATCC 10240 at […] degC measured after 72 hr by microdilution method; type: functional; settings: ATCC 10240, 72 h; outline: as §1
Aspergillus versicolor = assay: Antifungal activity against Aspergillus versicolor ATCC 11730 at 28 degC measured after 72 hr by microdilution method; type: functional; settings: ATCC 11730, 72 h; outline: as §2
Listeria monocytogenes [14] = assay: Antibacterial activity against Listeria monocytogenes NCTC 7973 at […] degC measured after 72 hr by microdilution method; type: functional; settings: NCTC 7973, 72 h; outline: as §1
Proteus mirabilis [15] = assay: Antibacterial activity against Proteus mirabilis at […] degC measured after 24 hr by microdilution method; type: functional; outline: as §3
Staphylococcus aureus [16] = assay: Antibacterial activity against Staphylococcus aureus ATCC 6538 at […] degC measured after 72 hr by microdilution method; type: functional; settings: ATCC 6538, 72 h; outline: as §1

Row | SMILES | MBC (Bacillus cereus [1]) [µM] | MBC (Escherichia coli [2]) [µM] | MBC (Salmonella typhimurium [3]) [µM] | MFC (Aspergillus fumigatus) [µM] | MIC (Aspergillus fumigatus) [µM] | MIC (Listeria monocytogenes [4]) [µM] | MIC (Micrococcus flavus [5]) [µM] | MIC (Staphylococcus aureus [6]) [µM] | MBC (Pseudomonas aeruginosa [7]) [µM] | MFC (Fulvia fulva) [µM] | MIC (Fulvia fulva) [µM] | MIC (Escherichia coli [8]) [µM] | MFC (Trichoderma viride) [µM] | MIC (Trichoderma viride) [µM] | MFC (Aspergillus flavus) [µM] | MIC (Aspergillus flavus) [µM] | MFC (Penicillium ochrochloron) [µM] | MIC (Penicillium ochrochloron) [µM] | MIC (Pseudomonas aeruginosa [9]) [µM] | MIC (Salmonella typhimurium [10]) [µM] | further results
1 | COc1cc(Cc2nnc(Nc3ccc(C(F)(F)F)cc3)s2)c(S(=O)(=O)N(C)C)cc1OC | 19.9 (≈ 10 µg/mL) | 79.6 (≈ 40 µg/mL) | 19.9 (≈ 10 µg/mL) | 39.8 (≈ 20 µg/mL) | 19.9 (≈ 10 µg/mL) | 39.8 (≈ 20 µg/mL) | 9.9 (≈ 4.98 µg/mL) | 19.9 (≈ 10 µg/mL) | 39.8 (≈ 20 µg/mL) | 19.9 (≈ 10 µg/mL) | 9.9 (≈ 4.98 µg/mL) | 39.8 (≈ 20 µg/mL) | 19.9 (≈ 10 µg/mL) | 9.9 (≈ 4.98 µg/mL) | 39.8 (≈ 20 µg/mL) | 19.9 (≈ 10 µg/mL) | 39.8 (≈ 20 µg/mL) | 9.9 (≈ 4.98 µg/mL) | 19.9 (≈ 10 µg/mL) | 9.9 (≈ 4.98 µg/mL) | MIC (Bacillus cereus [11]): 9.9 µM (≈ 4.98 µg/mL); MBC (Proteus mirabilis [12]): 79.6 µM (≈ 40 µg/mL); MFC (Aspergillus niger): 39.8 µM (≈ 20 µg/mL); MIC (Aspergillus niger): 19.9 µM (≈ 10 µg/mL); MFC (Talaromyces funiculosus): 19.9 µM (≈ 10 µg/mL); MIC (Talaromyces funiculosus): 9.9 µM (≈ 4.98 µg/mL); MBC (Micrococcus flavus [13]): 19.9 µM (≈ 10 µg/mL); MFC (Aspergillus versicolor): 39.8 µM (≈ 20 µg/mL); MIC (Aspergillus versicolor): 9.9 µM (≈ 4.98 µg/mL); MBC (Listeria monocytogenes [14]): 79.6 µM (≈ 40 µg/mL); MIC (Proteus mirabilis [15]): 19.9 µM (≈ 10 µg/mL); MBC (Staphylococcus aureus [16]): 39.8 µM (≈ 20 µg/mL)
2 | COc1cc(Cc2nnc(Nc3ccccc3)s2)c(S(=O)(=O)N(C)C)cc1OC | 46 (≈ 20 µg/mL) | 46 (≈ 20 µg/mL) | 92 (≈ 40 µg/mL) | 46 (≈ 20 µg/mL) | 11.5 (≈ 5 µg/mL) | 46 (≈ 20 µg/mL) | 11.5 (≈ 5 µg/mL) | 46 (≈ 20 µg/mL) | 46 (≈ 20 µg/mL) | 23 (≈ 9.99 µg/mL) | 11.5 (≈ 5 µg/mL) | 46 (≈ 20 µg/mL) | 23 (≈ 9.99 µg/mL) | 11.5 (≈ 5 µg/mL) | 46 (≈ 20 µg/mL) | 23 (≈ 9.99 µg/mL) | 46 (≈ 20 µg/mL) | 23 (≈ 9.99 µg/mL) | 46 (≈ 20 µg/mL) | 46 (≈ 20 µg/mL) | MIC (Bacillus cereus [11]): 23 µM (≈ 9.99 µg/mL); MBC (Proteus mirabilis [12]): 46 µM (≈ 20 µg/mL); MFC (Aspergillus niger): 46 µM (≈ 20 µg/mL); MIC (Aspergillus niger): 23 µM (≈ 9.99 µg/mL); MFC (Talaromyces funiculosus): 23 µM (≈ 9.99 µg/mL); MIC (Talaromyces funiculosus): 11.5 µM (≈ 5 µg/mL); MBC (Micrococcus flavus [13]): 17.5 µM (≈ 7.6 µg/mL); MFC (Aspergillus versicolor): 23 µM (≈ 9.99 µg/mL); MIC (Aspergillus versicolor): 11.5 µM (≈ 5 µg/mL); MBC (Listeria monocytogenes [14]): 92 µM (≈ 40 µg/mL); MIC (Proteus mirabilis [15]): 46 µM (≈ 20 µg/mL); MBC (Staphylococcus aureus [16]): 92 µM (≈ 40 µg/mL)
3 | COc1cc(Cc2nnc(Nc3ccc(C(F)(F)F)cc3)s2)c(S(=O)(=O)N2CCCCC2)cc1OC | 18.4 (≈ 9.98 µg/mL) | 36.8 (≈ 20 µg/mL) | 18.4 (≈ 9.98 µg/mL) | 36.8 (≈ 20 µg/mL) | 9.2 (≈ 4.99 µg/mL) | 18.4 (≈ 9.98 µg/mL) | 9.2 (≈ 4.99 µg/mL) | 18.4 (≈ 9.98 µg/mL) | 18.4 (≈ 9.98 µg/mL) | 18.4 (≈ 9.98 µg/mL) | 9.2 (≈ 4.99 µg/mL) | 18.4 (≈ 9.98 µg/mL) | 18.4 (≈ 9.98 µg/mL) | 9.2 (≈ 4.99 µg/mL) | 36.8 (≈ 20 µg/mL) | 18.4 (≈ 9.98 µg/mL) | 36.8 (≈ 20 µg/mL) | 18.4 (≈ 9.98 µg/mL) | 9.2 (≈ 4.99 µg/mL) | 9.2 (≈ 4.99 µg/mL) | MIC (Bacillus cereus [11]): 9.2 µM (≈ 4.99 µg/mL); MBC (Proteus mirabilis [12]): 73.6 µM (≈ 39.9 µg/mL); MFC (Aspergillus niger): 36.8 µM (≈ 20 µg/mL); MIC (Aspergillus niger): 18.4 µM (≈ 9.98 µg/mL); MFC (Talaromyces funiculosus): 18.4 µM (≈ 9.98 µg/mL); MIC (Talaromyces funiculosus): 9.2 µM (≈ 4.99 µg/mL); MBC (Micrococcus flavus [13]): 18.4 µM (≈ 9.98 µg/mL); MFC (Aspergillus versicolor): 18.4 µM (≈ 9.98 µg/mL); MIC (Aspergillus versicolor): 9.2 µM (≈ 4.99 µg/mL); MBC (Listeria monocytogenes [14]): 73.6 µM (≈ 39.9 µg/mL); MIC (Proteus mirabilis [15]): 36.8 µM (≈ 20 µg/mL); MBC (Staphylococcus aureus [16]): 36.8 µM (≈ 20 µg/mL)
